According to ChEMBL document CHEMBL1128506, “Synthesis and dopaminergic activity of pyridine analogs of 5-hydroxy-2-(di-n-propylamino)tetralin” (J Med Chem, 1995):

Columns and labels:
D(2) dopamine receptor [1] = biological target: T1, D(2) dopamine receptor (Homo sapiens, UniProt P14416); assay: In vitro binding affinity is the ability to displace [3H]N-0437 from human Dopamine receptor D2 expressed in CHO-K1 cells; format: cell-based
D(2) dopamine receptor [2] = biological target: T1, D(2) dopamine receptor; assay: In vitro binding affinity is the ability to displace [3H]spiperone from human Dopamine receptor D2 expressed in CHO-K1 cells; format: cell-based
D(3) dopamine receptor [3] = biological target: T2, D(3) dopamine receptor (Homo sapiens, UniProt P35462); assay: In vitro binding affinity is the ability to displace [3H]spiperone from human Dopamine receptor D3 expressed in CHO-K1 cells.; format: cell-based
T2 sequence (P35462 whole entry): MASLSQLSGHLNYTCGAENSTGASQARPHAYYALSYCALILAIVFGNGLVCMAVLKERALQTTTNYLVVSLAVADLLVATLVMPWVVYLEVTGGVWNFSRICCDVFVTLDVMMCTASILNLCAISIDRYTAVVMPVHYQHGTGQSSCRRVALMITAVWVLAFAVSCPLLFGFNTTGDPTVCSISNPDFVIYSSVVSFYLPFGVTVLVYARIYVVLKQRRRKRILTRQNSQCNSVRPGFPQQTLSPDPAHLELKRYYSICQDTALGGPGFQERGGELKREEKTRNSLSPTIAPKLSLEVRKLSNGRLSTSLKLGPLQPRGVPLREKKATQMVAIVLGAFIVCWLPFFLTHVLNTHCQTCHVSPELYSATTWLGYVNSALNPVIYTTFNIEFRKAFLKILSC

Mus musculus [4] = assay: Inhibition of locomotor activity(LMA) in mouse after ip administration of the compound.; format: functional
In short: (§1)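 Mice given compound ip, then tested immediately for 1 h in darkened cylindrical photobeam chambers. Activity expressed as percent inhibition relative to vehicle-treated animals.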

Rattus norvegicus [5] = assay: Percent reversal of the increase on DOPA levels in the striatum of GBL-treated rats administered ip with 10 mg/kg of compound.; format: functional; conditions: route intraperitoneal
In short: (§2)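 Male Long-Evans rats received compound 1 h before sacrifice. GBL (750 mg/kg ip) and the decarboxylase inhibitor NSD 1015 (100 mg/kg ip) were given 30 min before sacrifice. Striatal DOPA was measured by HPLC with electrochemical detection. Result reported as percent reversal of the GBL-induced DOPA increase, n = 4.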

D(3) dopamine receptor [6] = biological target: T2, D(3) dopamine receptor; assay: In vitro binding affinity is the ability to displace [3H]spiperone from human Dopamine receptor D3 expressed in CHO-K1 cells; format: cell-based
In short: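 CHO-K1 cells stably expressing human D3 receptor, grown in F-12 medium with 10% fetal bovine serum under humidified 5% CO2/95% air.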

Mus musculus [7] = assay: Inhibition of locomotor activity(LMA) in mouse after ip administration of the compound; format: functional; in short: as §1
Rattus norvegicus [8] = assay: Percent reversal of the increase on DOPA levels in the striatum of GBL-treated rats administered ip with 10 mg/kg of compound; format: functional; conditions: route intraperitoneal; in short: as §2
Rattus norvegicus [9] = assay: Inhibition of locomotor activity(LMA) in rat after sc administration of the compound.
Rattus norvegicus [10] = assay: as above; remark: listed apart in the source

T1 sequence (P14416 whole entry): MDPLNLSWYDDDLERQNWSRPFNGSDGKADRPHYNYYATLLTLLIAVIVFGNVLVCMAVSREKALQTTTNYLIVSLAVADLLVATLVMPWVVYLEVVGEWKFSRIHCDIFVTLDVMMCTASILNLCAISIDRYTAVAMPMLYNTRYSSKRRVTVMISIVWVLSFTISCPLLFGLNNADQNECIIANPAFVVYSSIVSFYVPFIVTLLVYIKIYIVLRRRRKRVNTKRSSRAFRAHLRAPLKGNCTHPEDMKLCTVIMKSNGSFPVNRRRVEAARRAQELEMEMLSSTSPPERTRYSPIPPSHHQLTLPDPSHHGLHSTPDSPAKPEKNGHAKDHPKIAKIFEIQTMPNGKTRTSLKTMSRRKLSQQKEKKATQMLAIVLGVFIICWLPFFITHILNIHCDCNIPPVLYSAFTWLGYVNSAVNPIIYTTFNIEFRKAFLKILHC

Structure (SMILES) | Ki (D(2) dopamine receptor [1]) [nM] | Ki (D(2) dopamine receptor [2]) [nM] | Ki (D(3) dopamine receptor [3]) [nM] | ED50 (Mus musculus [4]) [mg/kg] | Decrease (Rattus norvegicus [5]) [%] | Ki (D(3) dopamine receptor [6]) [nM] | ED50 (Mus musculus [7]) [mg/kg] | Decrease (Rattus norvegicus [8]) [%] | ED50 (Rattus norvegicus [9]) [mg/kg] | Inhibition (Rattus norvegicus [10]) [%]
CCCN(CCC)C1CCc2nc(OC)ccc2C1 (centres undefined) | 1200 | > 3330 | 158 | > 30 | 62 | – | – | – | – | –
CCCN(CCC)C1CCc2nc(N)sc2C1 (centres undefined) | 57 | 462 | – | – | – | 1.9 | > 30 | 88 | – | –
CCCN(CCC)C1CCc2ncccc2C1 (centres undefined) | 466 | 272 | 4.97 | 0.08 | 86 | – | – | – | 0.01 | –
CCCN(CCC)C1CCc2cc(OC)ccc2C1 (centres undefined) | 3940 | > 10000 | 366 | – | – | – | – | – | – | –
CCCN(CCC)C1CCc2nc(N)ccc2C1 (centres undefined) | 5 | 17.1 | 0.87 | 0.25 | 86 | – | – | – | 0.05 | –
CCCN(CCC)C1CCc2n[nH]cc2C1 (centres undefined) | 523 | > 3330 | – | 0.64 | 91 | 36 | – | – | – | 45
CCCN(CCC)C1CCc2c(O)cccc2C1 (centres undefined) [5-OH-DPAT] | – | – | – | 0.01 | 70 | – | – | – | 0.004 | –
